# Screens (PubChem BioAssay)
# A1 apoptosis 2: A1 inhibition read as caspase activation; MEF A1-2A-BIM cells, caspase-Glo luminescence, 3 h; percent of clofoctol response, DMSO zero; caspase activation, % (concentration not given with the values); 24,000 tested, under 10 active; in the data active means caspase activation above about 5.9%
#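 System: mouse embryonic fibroblasts co-expressing A1 and BIM (A1-2A-BIM), primed for A1 dependence; amount: 2500 cells/well; doses: 50 nL pinned compound; schedule: cells settled overnight, compound exposure 3 h at 37 °C, 5% CO2; detection: Caspase-Glo 3/7 luminescence, 1 h at room temperature; read-out: Caspase-3/7 activation, seen as rise in luminescence signal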
# INS-1E rescue: rescue of cytokine-induced death in INS-1E beta cells | protection from cytokine-induced ATP loss, % at 10 µM | 20,000 tested, 0.1% active | INS-1E cytokine-induced death, ATP luminescence, 48 h; normalised: neutral wells 0, positive control 100;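 active means mean replicate protection from cytokine-induced ATP loss at least 50% and at least 75% of replicates each reaching 50%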
#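 Assay system: INS-1E rat insulinoma cells. Amount: 8000 cells per well. Medium: phenol-red-free RPMI with 5% fetal bovine serum. Reagent: IL-1β, TNF-α and IFN-γ cytokine mix. Doses: one compound concentration, pin transfer. Schedule: 48 h co-treatment, 10 min post-lysis read. Detection: CellTiter-Glo luminescence measuring cellular ATP.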
# T cruzi intra: blocks T. cruzi growth inside host cells. intracellular Trypanosoma cruzi in host cells, plate reader. activity score (inhibition), % at 5.01 µM. 22,000 tested, 4.9% active. AID 651903; in the data active means activity score above about 55%;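 further: parasites and compound incubated about four days before reading; 0% = median of neutral control wells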
# Active calls of the source: *; ? = inconclusive; · = no result given. The entries come from a sample that favours hits as a whole.
SMILES,A1 apoptosis 2,INS-1E rescue,T cruzi intra
C[C@H]1CN([C@@H](C)CO)C(=O)c2cc(NS(=O)(=O)c3ccc(F)cc3)ccc2O[C@H]1CN(C)Cc1ccc(C(F)(F)F)cc1,·,·,54.6*
Cc1ccc(S(=O)(=O)N2CCC[C@H]2CN=[N+]=[N-])cc1,1.2,·,·
C[C@H]1CN([C@@H](C)CO)C(=O)Cc2cc(NC(=O)NC3CCCCC3)ccc2O[C@@H]1CN(C)Cc1ccc(Cl)c(Cl)c1,0.6,-20.8,65.4*
Cc1ccc(S(=O)(=O)Nc2ccc3c(c2)CC(=O)N([C@@H](C)CO)C[C@H](C)[C@@H](CN(C)Cc2ccc(C(=O)Nc4ccccc4N)cc2)O3)cc1,0.5,8.3,50.0
C[C@@H]1CCCCO[C@@H](CN(C)Cc2ccc(C(F)(F)F)cc2)[C@@H](C)CN([C@H](C)CO)C(=O)c2cc(NC(=O)Nc3ccc(F)cc3)ccc2O1,·,-4.1,78.9*
Cc1noc(C)c1S(=O)(=O)Nc1ccc2c(c1)CC(=O)N([C@H](C)CO)C[C@@H](C)[C@H](CN(C)Cc1ccc(-c3ccccc3)cc1)O2,-1.5,-30.6,57.9*
C=C(C)[C@@H]1CC=C(/C=N/NC(=O)CCCCCCC(=O)Nc2ccccc2O)CC1,1.3,0.2,-1.0
Cc1ccc(S(=O)(=O)N(C)C[C@H]2Oc3ccc(NS(=O)(=O)c4ccc(Cl)cc4)cc3CC(=O)N([C@@H](C)CO)C[C@H]2C)cc1,0.8,-17.7,?
C[C@H](CO)N1C[C@H](C)[C@@H](CN(C)Cc2ccc3c(c2)OCO3)Oc2ccc(NC(=O)CCCCCC(=O)Nc3ccccc3N)cc2C1=O,0.7,7.6,-15.6
C[C@H]1CN([C@@H](C)CO)C(=O)Cc2cc(NC(=O)c3ccncc3)ccc2O[C@H]1CN(C)Cc1ccc(C(=O)Nc2ccccc2N)cc1,·,0.6,34.4
Cc1ccc(S(=O)(=O)N(C)C[C@@H]2Oc3c(NC(=O)Nc4ccc(C(F)(F)F)cc4)cccc3C(=O)N([C@H](C)CO)C[C@@H]2C)cc1,-1.0,-69.0,84.9*
C[C@@H]1CN([C@H](C)CO)C(=O)Cc2cc(NC(=O)Nc3ccc4c(c3)OCO4)ccc2O[C@H]1CN(C)Cc1ccc(Oc2ccccc2)cc1,-0.7,-47.2,78.4*
C[C@@H]1CN([C@@H](C)CO)C(=O)c2cccc(NC(=O)c3ccncc3)c2O[C@H]1CN(C)Cc1ccc2c(c1)OCO2,-0.4,3.5,59.4*
Cc1ccc(S(=O)(=O)Nc2ccc3c(c2)CC(=O)N([C@H](C)CO)C[C@H](C)[C@H](CN(C)S(=O)(=O)c2ccc(Cl)cc2)O3)cc1,·,-4.4,12.4
O=C(CCCCC(=O)N/N=C/c1ccc(-c2ccccc2)c(F)c1)NO,·,60.3*,20.1
C[C@H](CO)N1C[C@H](C)[C@H](CN(C)C(=O)NC2CCCCC2)Oc2ncc(C#Cc3ccccc3)cc2C1=O,?,·,51.8
C[C@H](CO)N1C[C@H](C)[C@H](CN(C)Cc2ccncc2)Oc2c(NC(=O)c3nc4ccccc4s3)cccc2C1=O,·,0.5,11.5
CC(C)(C)OC(=O)CC[C@@]12N=C(c3ccc(OCCCO)cc3)O[C@@H]1c1ccccc1N(CCS(=O)(=O)c1ccccc1)C2=O,-2.2,·,·
O=C(N/N=C/c1cc(O)ccc1Br)c1ccccc1O,-6.0,-44.9,-7.1
C[C@@H]1CCCCO[C@@H](CN(C)C(=O)Nc2ccc3c(c2)OCO3)[C@@H](C)CN([C@@H](C)CO)C(=O)c2cc(NC(=O)Nc3ccc(C(F)(F)F)cc3)ccc2O1,0.1,·,·
C[C@H](CO)N1C[C@H](C)[C@H](CN(C)Cc2cccc(C(F)(F)F)c2)Oc2ncc(-c3cccc(C(F)(F)F)c3)cc2C1=O,-0.4,·,88.8*
Cc1noc(C)c1S(=O)(=O)Nc1ccc2c(c1)C(=O)N([C@H](C)CO)C[C@H](C)[C@H](CN(C)Cc1ccc3c(c1)OCO3)O2,·,-10.7,58.2*
C[C@@H]1CN([C@@H](C)CO)C(=O)Cc2cc(NC(=O)Nc3ccc(C(F)(F)F)cc3)ccc2O[C@@H]1CN(C)Cc1ccc(-c2ccccc2)cc1,1.3,-2.2,67.3*
C[C@@H]1CN([C@H](C)CO)C(=O)c2cccc(NC(=O)c3ccc(-c4nccs4)cc3)c2O[C@H]1CN(C)Cc1ccc(C(=O)O)cc1,0.0,11.7,-10.2
Cc1ccc(S(=O)(=O)N(C)C[C@H]2Oc3c(NC(=O)c4nc5ccccc5s4)cccc3C(=O)N([C@@H](C)CO)C[C@H]2C)cc1,0.3,-16.7,15.6
SMILES,A1 apoptosis 2,INS-1E rescue,T cruzi intra
CC(=O)N1Cc2ccccc2C[C@@]2(N=C(c3ccc(OCCCO)cc3)O[C@H]2c2ccccc2)C1=O,0.3,·,·
C[C@@H]1CN([C@H](C)CO)C(=O)c2cccc(NC(=O)c3nc4ccccc4s3)c2O[C@H]1CN(C)S(=O)(=O)c1ccccc1,·,-10.9,28.1
C[C@@H]1CN([C@@H](C)CO)C(=O)Cc2cc(NS(=O)(=O)c3cccs3)ccc2O[C@@H]1CN(C)Cc1ccc(Oc2ccccc2)cc1,·,-20.3,63.0*
C[C@H]1CCCCO[C@@H](CN(C)C(=O)Nc2cccc3ccccc23)[C@@H](C)CN([C@@H](C)CO)C(=O)c2cc(NC(=O)Cc3ccccc3)ccc2O1,1.2,·,·
COC(=O)CCCCCCC(=O)N/N=C/CCC1CCCCC1,1.2,3.5,0.6
O=C(CCCCCCC(=O)N/N=C/c1cc(O)ccc1[N+](=O)[O-])NO,1.2,·,·
C[C@@H]1CN([C@H](C)CO)C(=O)c2cccc(NC(=O)c3ccncc3)c2O[C@H]1CN(C)CC1CCCCC1,-0.1,-2.5,84.4*
COc1ccc(CN(C)C[C@@H]2OCCCC[C@H](C)Oc3ccc(NC(=O)Nc4ccc(C(F)(F)F)cc4)cc3C(=O)N([C@@H](C)CO)C[C@H]2C)cc1,1.0,·,·
C=CCNC(=O)[C@H]1[C@@H]2C(=O)O[C@@H](c3ccccc3)[C@@H](c3ccccc3)N2[C@@H](c2ccc(OCCO)cc2)[C@]12C(=O)N(C(=O)OCCOC)c1ccc(C#CCC(C(=O)OC)C(=O)OC)cc12,1.5,·,·
Cc1ccsc1/C=N/NC(=O)CCCCCC(=O)O,0.2,6.2,-34.5
O=C(N/N=C/c1cc(O)ccc1[N+](=O)[O-])c1ccccc1O,-4.3,-38.5,1.5
C[C@@H]1CN([C@@H](C)CO)C(=O)c2cccc(NC(=O)c3nc4ccccc4s3)c2O[C@H]1CN(C)C(=O)Nc1ccc(F)cc1,1.4,1.0,-2.5
COc1ccc(CN(C)C[C@H]2Oc3ccc(NS(=O)(=O)c4ccc(C)cc4)cc3CC(=O)N([C@@H](C)CO)C[C@@H]2C)cc1,0.9,0.5,56.3*
C[C@@H]1CN([C@H](C)CO)C(=O)c2cccc(NC(=O)NC3CCCCC3)c2O[C@@H]1CN(C)Cc1ccc(C(F)(F)F)cc1,·,-27.2,23.2
C[C@H](CO)N1C[C@H](C)[C@H](CN(C)C(=O)Nc2ccc(F)cc2)OCCCC[C@H](C)Oc2ccc(NC(=O)Nc3ccc(F)cc3)cc2C1=O,0.3,·,·
COc1ccc(CN(C)C[C@@H]2Oc3ccc(NC(=O)c4ccncc4)cc3C(=O)N([C@@H](C)CO)C[C@H]2C)cc1,-0.6,-0.3,-12.2
C[C@@H]1CN([C@@H](C)CO)C(=O)Cc2cc(NC(=O)Cc3cn(C)c4ccccc34)ccc2O[C@@H]1CN(C)Cc1ccc(C(=O)Nc2ccccc2N)cc1,0.1,·,·
C[C@H](CO)N1C[C@H](C)[C@H](CN(C)Cc2ccc(C(=O)Nc3ccccc3N)cc2)Oc2ccc(NC(=O)C3CC3)cc2CC1=O,·,31.6,62.8*
COC(=O)CCCCCCC(=O)N/N=C/c1cc(OC)ccc1O,-1.0,9.9,-23.9
C[C@H](CO)N1C[C@H](C)[C@@H](CN(C)S(=O)(=O)c2ccc(Cl)cc2)Oc2c(NC(=O)Nc3ccc(C(F)(F)F)cc3)cccc2C1=O,-0.9,-28.6,33.0
